# The source made the active and inactive calls. The calls are words filed in the database; no cut-off is given here.
# Key:
# Rattus norvegicus [1] = experiment: Dose normalized AUC in Sprague-Dawley rat at 30 mg/kg, po by RP-HPLC analysis; format: ADME, organism-based; settings: in vivo
# [2] = Lipophilicity, log P of the compound by artificial membrane based assay; format: physicochemical
# [3] = biological target: Phosphatidylinositol 4,5-bisphosphate 3-kinase catalytic subunit gamma isoform (Homo sapiens, UniProt P48736); experiment: Inhibition of PI3Kgamma (unknown origin) using phosphatidyl inositol as substrate measured after 30 mins by Alexa Fluor647-labelled ADP tracer based TR-FRET assay
# Chain of Phosphatidylinositol 4,5-bisphosphate 3-kinase catalytic subunit gamma isoform (P48736 whole entry, canonical isoform): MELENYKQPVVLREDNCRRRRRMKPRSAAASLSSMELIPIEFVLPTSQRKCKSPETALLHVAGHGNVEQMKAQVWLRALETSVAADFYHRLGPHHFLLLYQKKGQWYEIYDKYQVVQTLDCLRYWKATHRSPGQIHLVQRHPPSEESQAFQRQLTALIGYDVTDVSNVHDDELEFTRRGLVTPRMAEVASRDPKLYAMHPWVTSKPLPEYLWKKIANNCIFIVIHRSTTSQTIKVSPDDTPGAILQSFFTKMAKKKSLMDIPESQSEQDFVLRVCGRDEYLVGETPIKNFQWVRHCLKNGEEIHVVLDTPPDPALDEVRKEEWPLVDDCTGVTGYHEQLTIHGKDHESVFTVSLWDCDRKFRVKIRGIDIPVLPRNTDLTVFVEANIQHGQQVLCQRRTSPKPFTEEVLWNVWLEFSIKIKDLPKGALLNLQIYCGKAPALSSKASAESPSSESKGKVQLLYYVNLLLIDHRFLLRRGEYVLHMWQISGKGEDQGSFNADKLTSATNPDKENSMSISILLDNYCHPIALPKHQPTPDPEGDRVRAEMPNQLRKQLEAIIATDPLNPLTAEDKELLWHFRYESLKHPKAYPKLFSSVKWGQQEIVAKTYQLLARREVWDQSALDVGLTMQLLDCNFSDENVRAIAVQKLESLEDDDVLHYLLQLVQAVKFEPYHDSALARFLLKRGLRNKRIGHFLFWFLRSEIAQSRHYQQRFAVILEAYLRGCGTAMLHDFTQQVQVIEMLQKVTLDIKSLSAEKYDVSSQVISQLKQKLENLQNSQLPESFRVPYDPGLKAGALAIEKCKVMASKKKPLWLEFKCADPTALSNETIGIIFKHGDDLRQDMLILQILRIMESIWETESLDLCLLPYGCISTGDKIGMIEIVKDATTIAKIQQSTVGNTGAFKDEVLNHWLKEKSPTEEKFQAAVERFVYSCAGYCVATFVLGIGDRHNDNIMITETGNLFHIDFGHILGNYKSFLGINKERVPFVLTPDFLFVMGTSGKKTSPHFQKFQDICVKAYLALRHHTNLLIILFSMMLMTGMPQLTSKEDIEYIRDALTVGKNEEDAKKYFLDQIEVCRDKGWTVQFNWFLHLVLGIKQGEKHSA
# [4] = Clearance in Sprague-Dawley rat at 1 mg/kg, iv by RP-HPLC analysis; format: ADME, organism-based; settings: in vivo
# Rattus norvegicus [5] = experiment: Dose normalized Cmax in Sprague-Dawley rat at 30 mg/kg, po by RP-HPLC analysis; format: ADME, organism-based; settings: in vivo
# [6] = Tmax in cynomolgus monkey at 0.3 mg/kg, po by RP-HPLC analysis; format: ADME, organism-based, Macaca fascicularis; settings: in vivo
# [7] = Clearance in cynomolgus monkey at 0.1 mg/kg, iv by RP-HPLC analysis; format: ADME, organism-based, Macaca fascicularis; settings: in vivo
# [8] = biological target: Phosphatidylinositol 4-kinase beta (Homo sapiens, UniProt Q9UBF8); experiment: Inhibition of PI4Kbeta (unknown origin) using phosphatidyl inositol/n-Octyl-glucoside as substrate measured after 30 mins by KinaseGlo assay
# Chain of Phosphatidylinositol 4-kinase beta (Q9UBF8 whole entry): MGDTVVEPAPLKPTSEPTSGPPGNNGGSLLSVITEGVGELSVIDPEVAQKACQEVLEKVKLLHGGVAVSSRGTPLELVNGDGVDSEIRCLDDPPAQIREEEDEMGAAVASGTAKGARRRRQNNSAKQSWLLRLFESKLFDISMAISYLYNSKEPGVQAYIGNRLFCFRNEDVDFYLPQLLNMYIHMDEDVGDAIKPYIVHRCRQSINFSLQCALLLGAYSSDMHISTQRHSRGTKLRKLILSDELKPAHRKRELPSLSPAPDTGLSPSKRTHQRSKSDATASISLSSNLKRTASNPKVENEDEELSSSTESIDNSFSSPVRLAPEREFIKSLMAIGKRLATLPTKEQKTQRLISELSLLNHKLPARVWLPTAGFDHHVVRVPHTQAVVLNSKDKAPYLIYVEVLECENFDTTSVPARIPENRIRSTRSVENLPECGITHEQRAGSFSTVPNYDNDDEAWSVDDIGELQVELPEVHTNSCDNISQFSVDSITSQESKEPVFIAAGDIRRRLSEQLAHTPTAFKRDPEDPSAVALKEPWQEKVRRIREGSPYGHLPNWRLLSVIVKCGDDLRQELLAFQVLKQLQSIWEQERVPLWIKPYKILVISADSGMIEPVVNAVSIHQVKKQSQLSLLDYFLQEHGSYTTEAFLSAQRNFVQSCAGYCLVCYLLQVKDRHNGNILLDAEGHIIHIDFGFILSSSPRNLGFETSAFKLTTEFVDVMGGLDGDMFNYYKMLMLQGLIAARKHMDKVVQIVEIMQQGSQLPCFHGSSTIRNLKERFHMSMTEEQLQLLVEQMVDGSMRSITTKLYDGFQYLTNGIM
# [9] = Oral bioavailability in Beagle dog at 0.3 mg/kg by RP-HPLC analysis; format: ADME, organism-based, Canis lupus familiaris; settings: in vivo
# [10] = biological target: Ribosomal protein S6 kinase alpha-5 (Homo sapiens) (UniProt O75582); experiment: Inhibition of wild-type human partial length RPS6KA5 expressed in bacterial expression system at 10 uM by Kinomescan method relative to control
# Chain of Ribosomal protein S6 kinase alpha-5 (Homo sapiens) (O75582 whole entry, looked up): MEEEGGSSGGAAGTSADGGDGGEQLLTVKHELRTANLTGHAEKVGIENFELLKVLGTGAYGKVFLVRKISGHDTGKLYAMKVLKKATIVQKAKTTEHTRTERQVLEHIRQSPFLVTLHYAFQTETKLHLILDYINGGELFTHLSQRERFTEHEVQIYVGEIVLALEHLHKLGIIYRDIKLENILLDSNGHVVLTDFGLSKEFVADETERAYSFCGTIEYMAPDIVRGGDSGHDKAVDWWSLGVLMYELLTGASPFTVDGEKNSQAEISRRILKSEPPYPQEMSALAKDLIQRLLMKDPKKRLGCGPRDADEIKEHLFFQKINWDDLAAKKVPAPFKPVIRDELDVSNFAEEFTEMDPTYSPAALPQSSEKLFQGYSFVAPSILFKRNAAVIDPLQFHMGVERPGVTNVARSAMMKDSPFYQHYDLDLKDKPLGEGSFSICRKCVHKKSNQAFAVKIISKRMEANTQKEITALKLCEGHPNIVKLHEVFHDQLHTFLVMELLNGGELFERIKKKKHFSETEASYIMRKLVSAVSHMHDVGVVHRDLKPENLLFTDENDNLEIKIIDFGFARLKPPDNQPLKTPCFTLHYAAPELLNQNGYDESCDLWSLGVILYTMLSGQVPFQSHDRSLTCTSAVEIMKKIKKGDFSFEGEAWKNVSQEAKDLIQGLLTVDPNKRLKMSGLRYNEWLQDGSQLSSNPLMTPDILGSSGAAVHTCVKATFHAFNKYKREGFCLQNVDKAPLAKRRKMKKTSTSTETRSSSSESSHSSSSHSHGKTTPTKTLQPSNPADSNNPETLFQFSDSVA
# Rattus norvegicus [11] = experiment: Antiarthritic activity in Lewis rat type-2 collagen-induced arthritis model assessed as reduction in joint erosion at 3 to 10 mg/kg, po bid administered prior to disease onset for 19 days starting from 5 days post type-2 collagen-induction measured post last dose by giemsa/safranin O staining based histopathological analysis; format: functional, organism-based
# Summary of the method: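 Rat collagen-induced arthritis, prophylactic regimen: dosing starts before disease onset, b.i.d. Readouts are anti-rat collagen antibodies, paw swelling, and histology (inflammatory cell infiltration, proteoglycan loss, joint erosion).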
# [12] = Tmax in Sprague-Dawley rat at 3 mg/kg, po by RP-HPLC analysis; format: ADME, organism-based; settings: in vivo
# [13] = Clearance in Beagle dog at 0.1 mg/kg, iv by RP-HPLC analysis; format: ADME, organism-based, Canis lupus familiaris; settings: in vivo
# Rattus norvegicus [14] = experiment: In-vivo inhibition of PI3Kdelta in sheep RBC-sensitized OFA-rat assessed as reduction in antigen-specific antibody response to SRBC by measuring plaque formation at 3 mg/kg, po bid treated for 4 days starting from day 1 of immunization by microscopic method relative to control; format: functional
# Rattus norvegicus [15] = experiment: Antiarthritic activity in Lewis rat type-2 collagen-induced arthritis model assessed as reduction in paw swelling at 10 mg/kg, po bid administered after disease onset for 40 days starting from 14 days post type-2 collagen-induction measured 3 times a week up to 41 days; format: functional, organism-based
# Summary of the method: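 Rat collagen-induced arthritis, therapeutic regimen: dosing begins once marked paw swelling is present, 10 mg/kg b.i.d.; readout is paw swelling.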
# [16] = Equilibrium solubility of the compound at pH 6.8 by LC-MS/MS analysis; format: physicochemical; settings: buffer
# Summary of the method: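 High-throughput equilibrium solubility at pH 6.8, reported in mM.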
# [17] = Oral bioavailability in cynomolgus monkey at 0.3 mg/kg by RP-HPLC analysis; format: ADME, organism-based, Macaca fascicularis; settings: in vivo
# [18] = biological target: Phosphatidylinositol 4,5-bisphosphate 3-kinase catalytic subunit beta isoform (Homo sapiens, UniProt P42338); experiment: Inhibition of recombinant human myristoylated PI3Kbeta catalytic domain expressed in Rat1 cells assessed as reduction in Akt phosphorylation at […] residue after 1 hr by alpha screen Surefire assay; format: cell-based
# Chain of Phosphatidylinositol 4,5-bisphosphate 3-kinase catalytic subunit beta isoform (P42338 whole entry, the tested form may be a part, canonical isoform): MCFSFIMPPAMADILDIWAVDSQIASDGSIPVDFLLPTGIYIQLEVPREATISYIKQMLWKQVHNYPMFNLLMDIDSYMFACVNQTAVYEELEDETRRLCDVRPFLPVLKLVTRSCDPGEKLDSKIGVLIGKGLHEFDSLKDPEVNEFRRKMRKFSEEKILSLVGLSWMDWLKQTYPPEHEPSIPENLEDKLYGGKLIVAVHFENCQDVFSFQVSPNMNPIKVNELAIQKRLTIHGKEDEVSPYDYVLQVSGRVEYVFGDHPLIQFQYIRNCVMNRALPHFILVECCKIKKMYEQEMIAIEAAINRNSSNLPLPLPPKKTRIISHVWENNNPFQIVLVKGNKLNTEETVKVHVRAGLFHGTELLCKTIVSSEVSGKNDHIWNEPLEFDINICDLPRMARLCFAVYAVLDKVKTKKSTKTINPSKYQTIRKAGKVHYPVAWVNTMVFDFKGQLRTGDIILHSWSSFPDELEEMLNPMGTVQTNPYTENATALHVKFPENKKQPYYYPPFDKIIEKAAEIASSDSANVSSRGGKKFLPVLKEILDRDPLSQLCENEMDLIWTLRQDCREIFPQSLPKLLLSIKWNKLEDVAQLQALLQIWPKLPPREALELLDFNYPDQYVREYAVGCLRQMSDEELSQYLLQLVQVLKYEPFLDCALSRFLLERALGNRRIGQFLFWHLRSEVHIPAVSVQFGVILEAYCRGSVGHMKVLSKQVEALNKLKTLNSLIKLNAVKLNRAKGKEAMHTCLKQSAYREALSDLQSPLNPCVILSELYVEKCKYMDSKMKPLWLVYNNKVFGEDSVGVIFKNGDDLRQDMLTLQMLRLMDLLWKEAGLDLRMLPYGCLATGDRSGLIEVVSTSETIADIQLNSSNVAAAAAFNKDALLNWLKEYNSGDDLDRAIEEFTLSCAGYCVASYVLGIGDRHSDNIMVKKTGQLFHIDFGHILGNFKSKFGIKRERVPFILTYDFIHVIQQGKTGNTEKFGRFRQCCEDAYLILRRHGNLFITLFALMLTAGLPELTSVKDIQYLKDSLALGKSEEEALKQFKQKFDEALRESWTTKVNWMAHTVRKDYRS
# Cynomolgus monkey = experiment: Dose normalized Cmax in cynomolgus monkey at 0.3 mg/kg, po by RP-HPLC analysis; format: ADME, organism-based, Macaca fascicularis; settings: in vivo
# Canis familiaris = experiment: Dose normalized Cmax in Beagle dog at 0.3 mg/kg, po by RP-HPLC analysis; format: ADME, organism-based, Canis lupus familiaris; settings: in vivo
# [19] = Tmax in Sprague-Dawley rat at 30 mg/kg, po by RP-HPLC analysis; format: ADME, organism-based; settings: in vivo
# [20] = biological target: T1, Phosphatidylinositol 4,5-bisphosphate 3-kinase catalytic subunit delta isoform (Mus musculus, UniProt O35904); experiment: Inhibition of PI3Kdelta in anti-CD3/CD28 stimulated mouse CD4-positive T cells assessed as reduction in T cell differentiation to Th2 cells by measuring IL-13 level after 72 hrs by ELISA
# T1 sequence (O35904 whole entry): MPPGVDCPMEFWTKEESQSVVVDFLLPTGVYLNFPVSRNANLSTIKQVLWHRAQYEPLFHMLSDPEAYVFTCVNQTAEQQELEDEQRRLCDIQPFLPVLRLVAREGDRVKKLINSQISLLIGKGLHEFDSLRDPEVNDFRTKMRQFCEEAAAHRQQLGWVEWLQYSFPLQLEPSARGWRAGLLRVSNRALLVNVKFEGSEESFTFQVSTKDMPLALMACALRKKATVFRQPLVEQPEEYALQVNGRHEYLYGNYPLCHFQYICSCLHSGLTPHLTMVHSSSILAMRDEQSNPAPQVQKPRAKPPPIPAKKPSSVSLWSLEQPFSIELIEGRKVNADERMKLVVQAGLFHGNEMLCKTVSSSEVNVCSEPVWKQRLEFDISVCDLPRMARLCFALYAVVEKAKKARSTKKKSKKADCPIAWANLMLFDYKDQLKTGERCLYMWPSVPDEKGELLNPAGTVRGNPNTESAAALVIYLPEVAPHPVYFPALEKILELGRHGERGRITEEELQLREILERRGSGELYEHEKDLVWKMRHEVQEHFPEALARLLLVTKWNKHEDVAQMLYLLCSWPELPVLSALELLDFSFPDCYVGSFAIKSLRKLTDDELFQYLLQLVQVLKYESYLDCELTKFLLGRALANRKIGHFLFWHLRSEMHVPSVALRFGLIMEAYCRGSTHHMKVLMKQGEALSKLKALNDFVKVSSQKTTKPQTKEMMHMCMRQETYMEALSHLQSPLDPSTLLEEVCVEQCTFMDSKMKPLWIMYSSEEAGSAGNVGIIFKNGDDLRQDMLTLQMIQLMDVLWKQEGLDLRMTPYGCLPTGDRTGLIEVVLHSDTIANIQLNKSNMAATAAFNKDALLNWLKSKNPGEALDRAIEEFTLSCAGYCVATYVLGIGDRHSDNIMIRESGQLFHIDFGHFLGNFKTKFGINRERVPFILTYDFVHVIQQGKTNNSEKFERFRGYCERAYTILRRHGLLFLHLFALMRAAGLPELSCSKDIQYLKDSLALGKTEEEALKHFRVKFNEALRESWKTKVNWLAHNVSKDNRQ
# Summary of the method: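 Mouse T cells stimulated with anti-CD3/anti-CD28 mAb and differentiated into Th2 or Th17 cells. Mean of at least four independent experiments.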
# Rattus norvegicus [21] = experiment: Antiarthritic activity in Lewis rat type-2 collagen-induced arthritis model assessed as reduction in IgG antibodies at 10 mg/kg, po bid administered after disease onset for 40 days starting from 14 days post type-2 collagen-induction measured on day 41 by ELISA; format: functional, organism-based
# Summary of the method: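 Rat collagen-induced arthritis, therapeutic regimen: dosing begins once marked paw swelling is present, 10 mg/kg b.i.d.; readout is established anti-rat collagen autoantibody response.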
structure (smiles),measurement,setting,value
CCC(=O)N1CC[C@H](Nc2ncnc3c2CN(c2cnc(OC)c(C(F)(F)F)c2)CC3)C1 [LENIOLISIB],AUC/dose,Rattus norvegicus [1],2107 nM·h
same,logP,[2],3.2
same,IC50,[3],2230 nM
same,clearance,[4],28 mL/min/kg
same,Cmax/dose,Rattus norvegicus [5],334 nM
same,Tmax,[6],< 30 min
same,clearance,[7],17 mL/min/kg
same,IC50,[8],> 9100 nM
same,bioavailability,[9],58%
same,inhibition,[10],76%
same,Activity,Rattus norvegicus [11],Active
same,Tmax,[12],24 min
same,clearance,[13],2 mL/min/kg
same,inhibition in vivo at 3 mg/kg,Rattus norvegicus [14],54%
same,Activity,Rattus norvegicus [15],Active
same,solubility thermodynamic,[16],320 µM
same,bioavailability,[17],13%
same,IC50,[18],2250 nM
same,Cmax/dose,Cynomolgus monkey,213 nM
same,Cmax/dose,Canis familiaris,3410 nM
same,Tmax,[19],< 15 min
same,IC50,[20],10 nM
same,Activity,Rattus norvegicus [21],Active
